One assay concerns EKVX. The assay is described as follows: Cytotoxicity against human EKVX cells. It counts as functional. Summed up:
(§1)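 Growth inhibition read as GI50. Lines were run at one of two sites. At Cetek, cells grew in ATCC-recommended media and viability was read as CellTiter Blue resazurin reduction by fluorescence at 530/590. At NCI DTP, cells grew in RPMI 1640 with 5% FBS and 2 mM L-glutamine, and viability was read by TCA fixation and sulforhodamine B total-protein staining.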

A further assay deals with Jurkat. The assay is described as follows: Cytotoxicity against human Jurkat cells. Format: functional. Summed up:
as §1

The subject of another assay is SNB-75. Description: Cytotoxicity against human SNB75 cells. It counts as functional. Summed up: as §1
Another assay has as its system HepG2. The assay is described as follows: Cytotoxicity against human HepG2 cells. It counts as functional. Summed up:
as §1

For another assay, the system named is BT-549. Description: Cytotoxicity against human BT549 cells. Format: functional. A digest of the protocol: as §1
For another assay, the system named is OVCAR-3. The assay is described as follows: Cytotoxicity against human OVCAR-3 cells. It counts as functional. A digest of the protocol: as §1
In assay [1] the target is T1, RAC-alpha serine/threonine-protein kinase (Homo sapiens, UniProt P31749). Description: Inhibition of sulfhydryl-labeled human recombinant Akt1 expressed in baculovirus assessed as phosphorylation of recombinant Bad protein by Western blotting. A digest of the protocol:
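Active recombinant Akt1 (50 nM final) was preincubated 5 min at room temperature with test agent in DMSO (1.4% final) in assay dilution buffer. Soluble Bad (1.2 µM final) and Mg-ATP solution were then added, followed by 30 min at 30 °C with agitation. Read-out was SDS-PAGE, PVDF transfer, anti-phospho-Bad (Ser112) with HRP secondary, chemiluminescence and densitometry. IC50 is the mean of three experiments.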
On the technique in general: A western blot detects proteins with antibodies after separation by electrophoresis.

For the next assay, the system named is K562. Description: Cytotoxicity against human K562 cells. Format: functional. Summed up: as §1
A further assay has as its system OVCAR-5. The assay is described as follows: Cytotoxicity against human OVCAR5 cells. Format: functional. A digest of the protocol:
as §1

The subject of the next assay is M14. Description: Cytotoxicity against human M14 cells. It counts as functional. Summed up:
as §1

Another assay relates to NCI-H23. The assay is described as follows: Cytotoxicity against human NCI-H23 cells. It counts as functional. Summed up:
as §1

For a further assay, the system named is SK-MEL-28. Description: Cytotoxicity against human SK-MEL-28 cells. Format: functional. Summed up:
as §1

In another assay the test system is MDA-MB-435. The assay is described as follows: Cytotoxicity against human MDA-MB-435 cells. It counts as functional. A digest of the protocol: as §1
A further assay concerns OVCAR-8. The assay is described as follows: Cytotoxicity against human OVCAR8 cells. Format: functional. A digest of the protocol:
as §1

The next assay concerns RPMI-8226. The assay is described as follows: Cytotoxicity against human RPMI8226 cells. It counts as functional. A digest of the protocol:
as §1

In another assay the test system is U-937. Description: Cytotoxicity against human U937 cells. Format: functional. A digest of the protocol: as §1
Another assay relates to MCF7. Description: Cytotoxicity against human MCF7 cells. It counts as functional. Summed up:
as §1

Assay [2] addresses T1, RAC-alpha serine/threonine-protein kinase. Description: Inhibition of sulfhydryl-labeled human recombinant Akt1 expressed in baculovirus by affinity capillary electrophoresis assay. A digest of the protocol:
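Baculovirus-expressed human Akt1 was buffer-exchanged into 30 mM HEPES pH 7.5 with 0.1% Chaps and 150 mM NaCl. It was labeled with Fluorescein-5-EX succinimidyl ester (dye:protein 5:1) for 2 h on ice, quenched with β-mercaptoethanol and stored in 50% glycerol at -20 °C. Compound was titrated against labeled Akt1 by affinity capillary electrophoresis. IC50 is the mean of three experiments with SEM.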

The test system of another assay is U-251. Description: Cytotoxicity against human U251 cells. It counts as functional. Summed up:
as §1

pIC50: −log10 of the molar value.

T1 sequence (P31749 whole entry): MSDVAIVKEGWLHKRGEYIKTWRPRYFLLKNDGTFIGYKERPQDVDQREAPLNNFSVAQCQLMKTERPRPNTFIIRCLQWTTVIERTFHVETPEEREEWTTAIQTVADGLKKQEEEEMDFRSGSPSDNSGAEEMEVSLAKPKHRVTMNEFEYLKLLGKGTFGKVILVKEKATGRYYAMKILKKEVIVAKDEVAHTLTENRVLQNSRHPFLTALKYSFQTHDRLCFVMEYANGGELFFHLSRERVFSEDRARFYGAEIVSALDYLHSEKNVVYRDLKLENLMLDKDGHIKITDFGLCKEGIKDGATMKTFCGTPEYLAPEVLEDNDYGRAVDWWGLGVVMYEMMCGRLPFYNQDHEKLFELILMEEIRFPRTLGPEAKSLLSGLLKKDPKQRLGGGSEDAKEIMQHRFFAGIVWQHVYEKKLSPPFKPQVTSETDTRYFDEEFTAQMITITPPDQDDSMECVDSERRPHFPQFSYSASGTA

A word on the GI50: it is the concentration giving 50% growth inhibition. Usually pIC50 stands for −log10 of the IC50, conventionally taken in molar units. For the molecule `CC1OC(=O)c2cc(O)c(O)c(O)c21` (centres undefined), the GI50 in the assay on EKVX is over 100 µM; in the assay on Jurkat it was 20 µM; in the assay with SNB-75, 60 µM; in the assay with HepG2, over 100 µM; in the assay with BT-549, 24 µM; with OVCAR-3 it was over 100 µM. Moreover, the concentration for 50% growth inhibition (GI50) in the assay with K562 was over 100 µM; in the assay with OVCAR-5 it was 74 µM; in the assay with M14 it was over 100 µM; in the assay on NCI-H23 it was 87 µM; in the assay with SK-MEL-28 it was 37 µM; with MDA-MB-435, 85 µM. In addition, the GI50 was 82 µM in the assay with OVCAR-8; 67 µM in the assay with RPMI-8226; 60 µM with U-937; over 100 µM with MCF7; over 100 µM in the assay with U-251. In addition, the pIC50 in assay [1] was 4.52; in assay [2] it was 4.71.
